Assay results taken from ChEMBL document CHEMBL3286272, “Synthesis, biological, and biophysical studies of DAG-indololactones designed as selective activators of RasGRP” (Bioorg Med Chem, 2014).
Activity calls are given as the source filed them.

Assays:
Format in all cases: cell-based
[1] = biological target: Protein kinase C delta type (Homo sapiens) (UniProt Q05655); test: Binding affinity to recombinant human GFP-tagged PKC-delta expressed in human LNCAP cells assessed as induction of protein translocation from plasma membrane to internal membrane at 1000 nM after 2 to 10 mins by confocal microscopic analysis
In short: (§1)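 Human GFP-PKCδ or GFP-RasGRP3 is expressed transiently in LNCaP cells, which were plated at 80,000 cells/ml, transfected after 48 h and imaged live 24 h after transfection. Cells are treated with ligand ([…]) or PMA (1000 nM). Confocal images (488 nm excitation, 500–530 nm emission) are taken every 30 s for 30 min. Representative images, n = 3–6.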

[2] = biological target: T1, Ras guanyl-releasing protein 3 (Homo sapiens) (UniProt Q8IV61); test: Binding affinity to recombinant human GFP-tagged RasGRP3 expressed in human LNCAP cells assessed as induction of protein translocation from plasma membrane to internal membrane at 1000 nM after 2 to 10 mins by confocal microscopic analysis; in short: as §1
T1 sequence (whole entry): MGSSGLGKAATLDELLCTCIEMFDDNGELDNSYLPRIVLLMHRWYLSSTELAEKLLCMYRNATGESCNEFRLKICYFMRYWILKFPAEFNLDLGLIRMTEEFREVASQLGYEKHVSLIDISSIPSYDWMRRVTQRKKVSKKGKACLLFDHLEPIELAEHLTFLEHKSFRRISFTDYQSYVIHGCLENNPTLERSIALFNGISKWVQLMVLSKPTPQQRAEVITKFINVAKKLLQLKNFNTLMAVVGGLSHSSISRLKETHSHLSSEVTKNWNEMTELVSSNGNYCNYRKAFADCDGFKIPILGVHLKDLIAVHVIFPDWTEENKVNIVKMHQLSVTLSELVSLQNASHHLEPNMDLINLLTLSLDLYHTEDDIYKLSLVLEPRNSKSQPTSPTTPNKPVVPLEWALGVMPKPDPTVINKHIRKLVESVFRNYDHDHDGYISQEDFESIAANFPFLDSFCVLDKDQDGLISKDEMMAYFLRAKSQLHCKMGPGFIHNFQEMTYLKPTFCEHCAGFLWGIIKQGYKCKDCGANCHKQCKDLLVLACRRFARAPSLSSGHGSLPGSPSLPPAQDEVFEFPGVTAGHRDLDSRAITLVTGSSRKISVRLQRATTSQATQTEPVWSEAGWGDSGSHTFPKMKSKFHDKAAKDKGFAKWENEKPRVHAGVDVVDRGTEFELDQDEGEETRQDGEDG

[3] = biological target: T1, Ras guanyl-releasing protein 3 (Homo sapiens); test: Activation of RasGRP3 (unknown origin) overexpressed in HEK293 cells assessed as ERK1/2 phosphorylation at 0.1 to 30 uM after 30 mins by Western blot analysis
[4] = biological target: Protein kinase C delta type (Homo sapiens) (UniProt Q05655); test: Activation of PKC-delta in HEK293 cells assessed as protein phosphorylation at S299 at 0.1 to 30 uM after 30 mins by Western blot analysis
[5] = biological target: T1, Ras guanyl-releasing protein 3 (Homo sapiens); test: Activation of RasGRP3 (unknown origin) overexpressed in HEK293 cells assessed as protein phosphorylation at T133 at 0.1 to 30 uM after 30 mins by Western blot analysis
[6] = biological target: Protein kinase C delta type (Homo sapiens) (UniProt Q05655); test: Activation of PKC-delta in HEK293 cells overexpressing RasGRP3 assessed as protein phosphorylation at S299 at 0.1 to 30 uM after 30 mins by Western blot analysis

Measured: Activity

Protein kinase C delta type (Homo sapiens), sequence (Q05655 whole entry, looked up): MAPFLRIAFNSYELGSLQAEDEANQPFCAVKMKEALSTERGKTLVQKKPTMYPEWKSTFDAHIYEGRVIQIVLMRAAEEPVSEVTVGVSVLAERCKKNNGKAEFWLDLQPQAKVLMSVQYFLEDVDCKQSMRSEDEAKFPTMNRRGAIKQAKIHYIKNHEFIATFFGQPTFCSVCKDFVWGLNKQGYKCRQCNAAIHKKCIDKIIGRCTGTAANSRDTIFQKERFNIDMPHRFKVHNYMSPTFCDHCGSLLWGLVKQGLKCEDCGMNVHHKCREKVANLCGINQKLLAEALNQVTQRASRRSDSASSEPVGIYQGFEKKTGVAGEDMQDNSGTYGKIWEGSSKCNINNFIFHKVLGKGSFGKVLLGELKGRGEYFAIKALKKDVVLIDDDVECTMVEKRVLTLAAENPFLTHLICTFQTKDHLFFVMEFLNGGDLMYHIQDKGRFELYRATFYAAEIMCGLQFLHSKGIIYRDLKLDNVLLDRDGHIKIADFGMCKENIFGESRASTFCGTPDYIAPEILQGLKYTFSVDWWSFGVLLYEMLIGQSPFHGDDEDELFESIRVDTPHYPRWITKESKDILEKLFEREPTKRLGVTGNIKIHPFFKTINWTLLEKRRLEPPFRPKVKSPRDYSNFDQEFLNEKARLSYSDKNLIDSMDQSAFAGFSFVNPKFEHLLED

CCCC(=O)O[C@@H]1[C@@H](C)[C@@]2(O)[C@@H](C=C(CO)C[C@]3(O)C(=O)C(C)=C[C@@H]23)[C@@H]2C(C)(C)[C@]12OC(=O)CCC
active: [1] | [2]

CCCCCCCCCCCCCC(=O)O[C@@H]1[C@@H](C)[C@@]2(O)[C@@H](C=C(CO)C[C@]3(O)C(=O)C(C)=C[C@@H]23)[C@@H]2C(C)(C)[C@]12OC(C)=O
active: all assays above
